# Laboratory results published in ChEMBL document CHEMBL1154008, “Synthesis and in vitro activity of new tetrahydronaphtho[1,2-b]azepine derivatives against Trypanosoma cruzi and Leishmania chagasi parasites” (Bioorg Med Chem Lett, 2009).
# Tested on: not listed separately
# Experiment: Selectivity index, ratio of CC50 for human THP1 cells to IC50 for Leishmania chagasi MHOM/BR/74/PP75 promastigotes
# Assay type: functional, THP-1
# Conditions: not given
# In short: (§1)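 SI calculated as Vero CC50 divided by T. cruzi IC50, or THP-1 CC50 divided by L. chagasi IC50. Both values come from 72 h exposures: parasites at 27 °C, mammalian cells at 37 °C with MTT read-out.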
row,Compound,Ratio CC50/IC50
1,c1ccc([C@@H]2C[C@@H]3Cc4ccc5ccccc5c4N2O3)cc1,>16.5
2,COc1cccc([C@@H]2C[C@H](O)Cc3ccc4ccccc4c3N2)c1,10.9
3,O[C@@H]1Cc2ccc3ccccc3c2N[C@H](c2cccc(Br)c2)C1,2.3
4,O[C@@H]1Cc2ccc3ccccc3c2N[C@H](c2cccc(Cl)c2)C1,7.2
5,Cc1cccc([C@@H]2C[C@H](O)Cc3ccc4ccccc4c3N2)c1,2.2
6,Clc1ccc([C@@H]2C[C@@H]3Cc4ccc5ccccc5c4N2O3)c(Cl)c1,>11.3

# Tested on: Leishmania chagasi
# Experiment: Antiparasitic activity against Leishmania chagasi MHOM/BR/74/PP75 promastigotes infected in human THP1 cells after 72 hrs
# Conditions: MHOM/BR/74/PP75, THP-1, 72 h
Compound,IC50 [µM],IC90 [µM]
c1ccc([C@@H]2C[C@@H]3Cc4ccc5ccccc5c4N2O3)cc1,21.2,175
COc1cccc([C@@H]2C[C@H](O)Cc3ccc4ccccc4c3N2)c1,17.9,58.7
O[C@@H]1Cc2ccc3ccccc3c2N[C@H](c2cccc(Br)c2)C1,18.3,55.7
O[C@@H]1Cc2ccc3ccccc3c2N[C@H](c2cccc(Cl)c2)C1,6,67.3
Cc1cccc([C@@H]2C[C@H](O)Cc3ccc4ccccc4c3N2)c1,41.4,134
Clc1ccc([C@@H]2C[C@@H]3Cc4ccc5ccccc5c4N2O3)c(Cl)c1,22.1,45.8

# Tested on: not listed separately
# Experiment: Selectivity index, ratio of CC50 for african green monkey Vero cells to IC50 for Trypanosoma cruzi 320I04 intracellular amastigotes
# Assay type: functional
# Conditions: not given
row,Compound,Ratio CC50/IC50
1,c1ccc([C@@H]2C[C@@H]3Cc4ccc5ccccc5c4N2O3)cc1,<0.7
2,COc1cccc([C@@H]2C[C@H](O)Cc3ccc4ccccc4c3N2)c1,4
3,O[C@@H]1Cc2ccc3ccccc3c2N[C@H](c2cccc(Br)c2)C1,0.5
4,O[C@@H]1Cc2ccc3ccccc3c2N[C@H](c2cccc(Cl)c2)C1,1.3
5,Cc1cccc([C@@H]2C[C@H](O)Cc3ccc4ccccc4c3N2)c1,2.6
6,Clc1ccc([C@@H]2C[C@@H]3Cc4ccc5ccccc5c4N2O3)c(Cl)c1,<0.2

# Tested on: Trypanosoma cruzi
# Experiment: Antiparasitic activity against Trypanosoma cruzi 320I04 epimastigotes […] after 72 hrs
# Assay type: functional, organism-based
# Conditions: not given
# In short: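 Free parasite forms (T. cruzi 320I04 epimastigotes; L. chagasi MHOM/BR/74/PP75 promastigotes) exposed to compounds for 72 h at 27 °C. IC50/IC90 taken as the concentrations giving 50% or 90% growth inhibition. Values are representative of one experiment out of three.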
Compound,IC50 [µM],IC90 [µM]
c1ccc([C@@H]2C[C@@H]3Cc4ccc5ccccc5c4N2O3)cc1,11.5,> 350
COc1cccc([C@@H]2C[C@H](O)Cc3ccc4ccccc4c3N2)c1,14,48.5
O[C@@H]1Cc2ccc3ccccc3c2N[C@H](c2cccc(Br)c2)C1,10.7,19.4
O[C@@H]1Cc2ccc3ccccc3c2N[C@H](c2cccc(Cl)c2)C1,1.4,54.9
Cc1cccc([C@@H]2C[C@H](O)Cc3ccc4ccccc4c3N2)c1,16.5,42.7
Clc1ccc([C@@H]2C[C@@H]3Cc4ccc5ccccc5c4N2O3)c(Cl)c1,52.7,> 250

# Tested on: not listed separately
# Experiment: Cytotoxicity against african green monkey Vero cells after 72 hrs by MTT assay
# Assay type: cell-based
# Conditions: chlorocebus sabaeus
# In short: (§2)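 Vero or transformed THP-1 cells exposed to a 3-fold compound dilution series, in triplicate, for 72 h at 37 °C. Toxicity read by MTT reduction. CC50/CC90 taken as the concentrations killing 50% or 90% of cells. Values are representative of one experiment out of three.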
Compound,CC50 at 72 h [µM],CC90 at 72 h [µM]
c1ccc([C@@H]2C[C@@H]3Cc4ccc5ccccc5c4N2O3)cc1,72.9,> 350
COc1cccc([C@@H]2C[C@H](O)Cc3ccc4ccccc4c3N2)c1,97.6,> 200
O[C@@H]1Cc2ccc3ccccc3c2N[C@H](c2cccc(Br)c2)C1,49.5,> 250
O[C@@H]1Cc2ccc3ccccc3c2N[C@H](c2cccc(Cl)c2)C1,30.7,> 200
Cc1cccc([C@@H]2C[C@H](O)Cc3ccc4ccccc4c3N2)c1,87.4,> 250
Clc1ccc([C@@H]2C[C@@H]3Cc4ccc5ccccc5c4N2O3)c(Cl)c1,55,> 250

# Tested on: Trypanosoma cruzi
# Experiment: Antiparasitic activity against Trypanosoma cruzi 320I04 intracellular amastigotes infected in african green monkey Vero cells after 72 hrs
# Assay type: functional, organism-based
# Conditions: 320I04, Vero
Compound,IC50 [µM],IC90 [µM]
c1ccc([C@@H]2C[C@@H]3Cc4ccc5ccccc5c4N2O3)cc1,> 100,> 100
COc1cccc([C@@H]2C[C@H](O)Cc3ccc4ccccc4c3N2)c1,24.3,> 30
O[C@@H]1Cc2ccc3ccccc3c2N[C@H](c2cccc(Br)c2)C1,> 100,> 100
O[C@@H]1Cc2ccc3ccccc3c2N[C@H](c2cccc(Cl)c2)C1,23.4,> 30
Cc1cccc([C@@H]2C[C@H](O)Cc3ccc4ccccc4c3N2)c1,33.4,> 30
Clc1ccc([C@@H]2C[C@@H]3Cc4ccc5ccccc5c4N2O3)c(Cl)c1,> 250,> 250

# Tested on: not listed separately
# Experiment: Selectivity index, ratio of CC50 for african green monkey Vero cells to IC50 for Trypanosoma cruzi 320I04 epimastigotes
# Assay type: functional
# Conditions: not given
# In short: as §1
row,Compound,Ratio CC50/IC50
1,c1ccc([C@@H]2C[C@@H]3Cc4ccc5ccccc5c4N2O3)cc1,6.3
2,COc1cccc([C@@H]2C[C@H](O)Cc3ccc4ccccc4c3N2)c1,7
3,O[C@@H]1Cc2ccc3ccccc3c2N[C@H](c2cccc(Br)c2)C1,4.6
4,O[C@@H]1Cc2ccc3ccccc3c2N[C@H](c2cccc(Cl)c2)C1,21.9
5,Cc1cccc([C@@H]2C[C@H](O)Cc3ccc4ccccc4c3N2)c1,5.3
6,Clc1ccc([C@@H]2C[C@@H]3Cc4ccc5ccccc5c4N2O3)c(Cl)c1,1

# Tested on: not listed separately
# Experiment: Cytotoxicity against human THP1 cells after 72 hrs by MTT assay
# Assay type: cell-based
# Conditions: THP-1 cells
# In short: as §2
Compound,CC50 at 72 h [µM],CC90 at 72 h [µM]
c1ccc([C@@H]2C[C@@H]3Cc4ccc5ccccc5c4N2O3)cc1,> 350,> 350
COc1cccc([C@@H]2C[C@H](O)Cc3ccc4ccccc4c3N2)c1,195,> 300
O[C@@H]1Cc2ccc3ccccc3c2N[C@H](c2cccc(Br)c2)C1,41.7,> 250
O[C@@H]1Cc2ccc3ccccc3c2N[C@H](c2cccc(Cl)c2)C1,43.2,177
Cc1cccc([C@@H]2C[C@H](O)Cc3ccc4ccccc4c3N2)c1,89.9,116
Clc1ccc([C@@H]2C[C@@H]3Cc4ccc5ccccc5c4N2O3)c(Cl)c1,> 250,> 250
